Results on 22 compounds are retold here after ChEMBL document CHEMBL1152399, “Synthesis and fungicidal activity of 3,5-dichloropyrazin-2(1H)-one derivatives” (2009).

Format in all cases: functional
Experiment [1] concerns Candida albicans. In words: Antifungal activity against Candida albicans CAI4. The procedure, abridged:
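C. albicans CAI4 overnight YPD culture diluted in PBS (~2 × 10⁶ cells/mL) and exposed to a range of compound concentrations in 2% DMSO for 5 h at 37 °C, then CFU counted. Survival is the CFU ratio against the 2% DMSO control. MFC is the lowest concentration giving <0.1% survival.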

Experiment [2] has as its system Candida albicans. Description: Induction of reactive oxygen species production in Candida albicans assessed as corrected fluorescence value at 100 ug/mL after 3 hrs by fluorescence assay. The method, boiled down:
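C. albicans grown overnight in YPD at 37 °C and resuspended in PBS. Cells mixed with a 100 µg/mL compound solution in 10% DMSO (DMSO alone as control) and held 1 h at 37 °C. 2',7'-dichlorofluorescin diacetate then added; fluorescence read after 3 h (ex 485/em 525 nm). A compound-plus-probe blank without cells was subtracted to give the corrected value.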

For experiment [3], the system named is Saccharomyces cerevisiae. In words: Ratio of MIC for wild type Saccharomyces cerevisiae BY4741 to MIC for REG1 gene knockout Saccharomyces cerevisiae mutant.
Experiment [4] relates to Saccharomyces cerevisiae. In words: Antifungal activity against 3,5-dichloro-6-(chloromethyl)-1-phenylpyrazin-2(1H)-one-resistant Saccharomyces cerevisiae mutant after 48 hrs by microtiter plate method.
The subject of experiment [5] is Saccharomyces cerevisiae. Description: Antifungal activity against VPS15 gene knockout Saccharomyces cerevisiae mutant after 48 hrs by microtiter plate method. The method, boiled down: (§1)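 Yeast deletion mutants grown in YPD in microtiter wells for 48 h at 30 °C. For the retest, 5 µL fivefold serial dilutions of stationary-phase cultures were spotted on YPD with or without compound, and growth was compared with BY4741 after 48 h at 30 °C.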

For experiment [6], the system named is Saccharomyces cerevisiae. In words: Ratio of MIC for 3,5-dichloro-6-(chloromethyl)-1-phenylpyrazin-2(1H)-one-resistant Saccharomyces cerevisiae mutant to MIC for wild type Saccharomyces cerevisiae BY4741.
In experiment [7] the test system is Saccharomyces cerevisiae. Description: Antifungal activity against GET2 gene knockout Saccharomyces cerevisiae mutant after 48 hrs by microtiter plate method. The procedure, abridged:
as §1

Experiment [8] has as its system Saccharomyces cerevisiae. Description: Antifungal activity against wild type Saccharomyces cerevisiae BY4741 after 48 hrs by microtiter plate method. Particulars: BY4741, 48 h. The method, boiled down: as §1
In experiment [9] the test system is Saccharomyces cerevisiae. In words: Antifungal activity against YKL118W gene knockout Saccharomyces cerevisiae mutant after 48 hrs by microtiter plate method. The procedure, abridged: as §1
The subject of experiment [10] is Saccharomyces cerevisiae. Description: Antifungal activity against VPH2 gene knockout Saccharomyces cerevisiae mutant after 48 hrs by microtiter plate method. The method, boiled down: as §1
Experiment [11] has as its system Saccharomyces cerevisiae. Description: Ratio of MIC for wild type Saccharomyces cerevisiae BY4741 to MIC for VPH2 gene knockout Saccharomyces cerevisiae mutant.
The test system of experiment [12] is Saccharomyces cerevisiae. Description: Ratio of MIC for wild type Saccharomyces cerevisiae BY4741 to MIC for VPS15 gene knockout Saccharomyces cerevisiae mutant.
Experiment [13] has as its system Saccharomyces cerevisiae. In words: Ratio of MIC for wild type Saccharomyces cerevisiae BY4741 to MIC for SPT7 gene knockout Saccharomyces cerevisiae mutant.
For experiment [14], the system named is Saccharomyces cerevisiae. Description: Antifungal activity against AMD1 gene knockout Saccharomyces cerevisiae mutant after 48 hrs by microtiter plate method. The method, boiled down:
as §1

The test system of experiment [15] is Saccharomyces cerevisiae. Description: Antifungal activity against CUP5 gene knockout Saccharomyces cerevisiae mutant after 48 hrs by microtiter plate method. The procedure, abridged:
as §1

Experiment [16] relates to Candida albicans. In words: Antifungal activity against Candida albicans assessed as fungus survival rate at 5 ug/mL in presence of ascorbic acid. The procedure, abridged: (§2)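 Overnight C. albicans YPD culture diluted in PBS (~2 × 10⁶ cells/mL) and treated with compound in 2% DMSO, with or without 80 mM ascorbic acid, for 5 h at 37 °C. CFU counted, and percentage survival taken against the 2% DMSO control.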

Experiment [17] deals with Saccharomyces cerevisiae. In words: Antifungal activity against VMA7 gene knockout Saccharomyces cerevisiae mutant after 48 hrs by microtiter plate method. The method, boiled down:
as §1

The test system of experiment [18] is Saccharomyces cerevisiae. Description: Ratio of MIC for wild type Saccharomyces cerevisiae BY4741 to MIC for ADA2 gene knockout Saccharomyces cerevisiae mutant.
Experiment [19] relates to Saccharomyces cerevisiae. In words: Ratio of MIC for wild type Saccharomyces cerevisiae BY4741 to MIC for HTL1 gene knockout Saccharomyces cerevisiae mutant.
For experiment [20], the system named is Saccharomyces cerevisiae. In words: Ratio of MIC for wild type Saccharomyces cerevisiae BY4741 to MIC for YKL118W gene knockout Saccharomyces cerevisiae mutant.
Experiment [21] relates to Saccharomyces cerevisiae. Description: Antifungal activity against SPT7 gene knockout Saccharomyces cerevisiae mutant after 48 hrs by microtiter plate method. The procedure, abridged: as §1
The subject of experiment [22] is Saccharomyces cerevisiae. In words: Ratio of MIC for wild type Saccharomyces cerevisiae BY4741 to MIC for GET2 gene knockout Saccharomyces cerevisiae mutant.
The test system of experiment [23] is Saccharomyces cerevisiae. Description: Ratio of MIC for wild type Saccharomyces cerevisiae BY4741 to MIC for CUP5 gene knockout Saccharomyces cerevisiae mutant.
Experiment [24] concerns Saccharomyces cerevisiae. Description: Ratio of MIC for wild type Saccharomyces cerevisiae BY4741 to MIC for VMA7 gene knockout Saccharomyces cerevisiae mutant.
The subject of experiment [25] is Saccharomyces cerevisiae. In words: Antifungal activity against REG1 gene knockout Saccharomyces cerevisiae mutant after 48 hrs by microtiter plate method. The procedure, abridged: as §1
Experiment [26] concerns Saccharomyces cerevisiae. In words: Antifungal activity against ADA2 gene knockout Saccharomyces cerevisiae mutant after 48 hrs by microtiter plate method. The method, boiled down:
as §1

Experiment [27] relates to Candida albicans. In words: Antifungal activity against Candida albicans assessed as fungus survival rate at 5 ug/mL in absence of ascorbic acid. The method, boiled down:
as §2

The subject of experiment [28] is Saccharomyces cerevisiae. In words: Antifungal activity against HTL1 gene knockout Saccharomyces cerevisiae mutant after 48 hrs by microtiter plate method. The procedure, abridged:
as §1

Experiment [29] has as its system Saccharomyces cerevisiae. In words: Ratio of MIC for wild type Saccharomyces cerevisiae BY4741 to MIC for AMD1 gene knockout Saccharomyces cerevisiae mutant.

Structures are written as SMILES. In brackets after ≈: the same amount, converted by molar mass. Bounds are passed on as bounds.

As to `O=c1c(Cl)nc(Cl)cn1CCc1ccccc1`, the MFC (usually the smallest concentration meeting the test's criterion for killing the fungus) with Candida albicans [1] is 50 µg/mL (≈ 186 µM).

For `COc1ccc(Cn2c(C)c(Cl)nc(Cl)c2=O)cc1`, in the experiment on Candida albicans [1], the MFC is > 100 µg/mL.

`COc1ccc(-n2cc(Cl)nc(Cl)c2=O)cc1`: the minimal fungicidal concentration (MFC) in the experiment with Candida albicans [1] is 10 µg/mL (≈ 36.9 µM).

As for `COCCn1c(-c2ccccc2)c(Cl)nc(Cl)c1=O`, the Activity in the experiment on Candida albicans [2] is recorded as >500. The MFC in the experiment with Candida albicans [1] was > 100 µg/mL.

As for `COc1ccc(Cn2cc(Cl)nc(Cl)c2=O)cc1`, the MFC in the experiment on Candida albicans [1] worked out at 50 µg/mL (≈ 175 µM).

With `COc1ccccc1-c1c(Cl)nc(Cl)c(=O)n1-c1ccccc1`, the Activity in the experiment on Candida albicans [2] was < 100. In addition, the MFC in the experiment on Candida albicans [1] was > 100 µg/mL.

On to `COc1nc(Cl)c(CCl)n(-c2ccccc2)c1=O`, for which the Activity in the experiment with Candida albicans [2] was >500. For the same compound, the MFC against Candida albicans [1] was > 100 µg/mL.

In turn, `O=c1c(Cl)nc(Cl)cn1Cc1ccccc1` had an MFC against Candida albicans [1] of 50 µg/mL (≈ 196 µM).

Regarding `COc1cccc(-c2c(Cl)nc(Cl)c(=O)n2C)c1`, in the experiment on Candida albicans [2], the Activity was >500. Also, in the experiment on Candida albicans [1], the minimum fungicidal concentration (MFC) was > 100 µg/mL.

With `Cc1c(Cl)nc(Cl)c(=O)n1Cc1ccccc1`, the Activity with Candida albicans [2] is >500. The MFC in the experiment on Candida albicans [1] is > 100 µg/mL.

As for `O=c1c(-c2ccccc2)nc(Cl)c(CCl)n1-c1ccccc1`, the Activity with Candida albicans [2] is reported as >500. In addition, in the experiment on Candida albicans [1], the MFC is > 100 µg/mL.

`COc1ccc(Cn2c(-c3ccc(OC)cc3)c(Cl)nc(Cl)c2=O)cc1`: in the experiment with Candida albicans [2], the Activity is recorded as >500. Further, the minimal fungicidal concentration (MFC) with Candida albicans [1] was > 100 µg/mL.

As for `COC(=O)c1ccc(-c2c(Cl)nc(Cl)c(=O)n2-c2ccccc2)cc1`, the MFC with Candida albicans [1] is > 100 µg/mL.

`Cc1ccccc1-c1c(Cl)nc(Cl)c(=O)n1-c1ccccc1`: in the experiment on Candida albicans [2], the Activity is recorded as >500. In the experiment on Candida albicans [1], the minimum fungicidal concentration (MFC) was > 100 µg/mL.

For the compound `Cc1c(Cl)nc(Cl)c(=O)n1-c1ccccc1`, the minimum fungicidal concentration (MFC) against Candida albicans [1] is > 100 µg/mL.

For `O=c1c(Cl)nc(Cl)c(CCl)n1-c1ccccc1`, the Ratio with Saccharomyces cerevisiae [3], in the experiment with Saccharomyces cerevisiae [6], in the experiment on Saccharomyces cerevisiae [11], in the experiment on Saccharomyces cerevisiae [12], with Saccharomyces cerevisiae [13] and in the experiment with Saccharomyces cerevisiae [18] was 5 each time. In addition, the Ratio with Saccharomyces cerevisiae [19], with Saccharomyces cerevisiae [20], with Saccharomyces cerevisiae [22], with Saccharomyces cerevisiae [23], in the experiment with Saccharomyces cerevisiae [24] and in the experiment on Saccharomyces cerevisiae [29] was 5 in each case. Moreover, the MIC (usually the lowest concentration that inhibits growth of the organism) in the experiment on Saccharomyces cerevisiae [4] came out at 12.5 µg/mL (≈ 43.2 µM); in the experiment with Saccharomyces cerevisiae [5] it was 0.5 µg/mL (≈ 1.73 µM); with Saccharomyces cerevisiae [7], 0.5 µg/mL (≈ 1.73 µM); against Saccharomyces cerevisiae [8], 2.5 µg/mL (≈ 8.63 µM); in the experiment on Saccharomyces cerevisiae [9] it was 0.5 µg/mL (≈ 1.73 µM); in the experiment with Saccharomyces cerevisiae [10] it was 0.5 µg/mL (≈ 1.73 µM). For the same compound, the minimal inhibitory concentration (MIC) in the experiment with Saccharomyces cerevisiae [14], against Saccharomyces cerevisiae [15], in the experiment with Saccharomyces cerevisiae [17], in the experiment on Saccharomyces cerevisiae [21], in the experiment with Saccharomyces cerevisiae [25] and against Saccharomyces cerevisiae [26] was 0.5 µg/mL (≈ 1.73 µM) in each case. This compound returned an MIC with Saccharomyces cerevisiae [28] of 0.5 µg/mL (≈ 1.73 µM). In the experiment on Candida albicans [1], this compound gave an MFC of 5 µg/mL (≈ 17.3 µM). In addition, the Activity in the experiment with Candida albicans [16] turned out to be 64%; in the experiment on Candida albicans [27], 0.009%.

Take `COc1ccc(-c2c(Cl)nc(Cl)c(=O)n2-c2ccccc2)cc1`: the MFC against Candida albicans [1] is > 100 µg/mL.

As to `COc1ccccc1Cn1c(Cc2ccccc2)c(Cl)nc(Cl)c1=O`, the MFC in the experiment on Candida albicans [1] was > 100 µg/mL.

`O=c1c(Cl)nc(Cl)cn1-c1ccccc1` gave an MFC with Candida albicans [1] of 10 µg/mL (≈ 41.5 µM).

As for `O=c1c(Cl)nc(Cl)cn1C1CCCCC1`, in the experiment on Candida albicans [2], the Activity is >500. The MFC against Candida albicans [1] was > 100 µg/mL.

In the experiment on Candida albicans [1], `O=c1c(Cl)nc(Cl)c(CBr)n1-c1ccccc1` had a minimum fungicidal concentration (MFC) of 5 µg/mL (≈ 15 µM).

On to `O=c1c(Cl)nc(Cl)cn1CC1CCCCC1`, for which the MFC against Candida albicans [1] was 100 µg/mL (≈ 383 µM). Compared with the last compound, the MFC is about 20-fold higher.
